Laboratory results as given in ChEMBL document CHEMBL3286182, “4-aminoquinolone piperidine amides: noncovalent inhibitors of DprE1 with long residence time and potent antimycobacterial activity” (J Med Chem, 2014).
Converted amounts (≈) assume the structure as drawn. The source made the active and inactive calls. No cut-off for these calls is given here.

Columns and labels:
[1] = Solubility of the compound in fed-state simulated intestinal fluid at pH 6.5; type: ADME
[2] = Octanol-water partition coefficient, log D of the compound by shake-flask method; type: physicochemical
Cytochrome P450 2C9 = Cytochrome P450 2C9 (Homo sapiens, UniProt P11712); experiment: Inhibition of CYP2C9 (unknown origin); type: ADME
Summary of the method: (§1)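 CYP inhibition IC50 measured on isoforms CYP3A4, CYP2D6, CYP2C9, CYP2C19 and CYP1A2.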

Cytochrome P450 2D6 = Cytochrome P450 2D6 (Homo sapiens, UniProt P10635); experiment: Inhibition of CYP2D6 (unknown origin); type: ADME; summary of the method: as §1
[3] = Inhibition of Mycobacterium smegmatis recombinant DprE1 using farnesylphosphoryl-beta-D-ribofuranose as substrate assessed as conversion of amplex red to resorufin after 30 mins; parameters: species or system Mycolicibacterium smegmatis
Summary of the method: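 Msm DprE1 (thioredoxin-6His fusion of Msm Rv3790) at 75 nM, preincubated 30 min with 10 μM FAD. Buffer: 50 mM glycylglycine pH 8.5, 200 mM potassium glutamate, 0.002% Brij-35, 2% DMSO, 25 °C. Started with 300 μM farnesylphosphoryl-β-D-ribofuranose, 0.01 mg/mL HRP and 50 μM Amplex Red.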

[4] = Cytotoxicity against human A549 cells after 72 hrs by resazurin based fluorescence assay; type: cell-based; conditions: read-out: MIC
Summary of the method: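 Cytotoxicity read as MMIC, the MIC on the A549 cell line.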

Cytochrome P450 2C19 = Cytochrome P450 2C19 (Homo sapiens, UniProt P33261); experiment: Inhibition of CYP2C19 (unknown origin); type: ADME; summary of the method: as §1
[5] = Permeability of the compound from apical to basolateral side in human Caco2 cells; type: ADME, cell-based; conditions: Caco-2, read-out: permeability
[6] = Permeability of the compound from basolateral to apical side in human Caco2 cells; type: ADME, cell-based; conditions: Caco-2, read-out: permeability
[7] = Fraction unbound in human plasma at 20 uM after 18 hrs by equilibrium dialysis method; type: ADME, cell-free
Cytochrome P450 3A4 = Cytochrome P450 3A4 (Homo sapiens, UniProt P08684); experiment: Inhibition of CYP3A4 (unknown origin); type: ADME; summary of the method: as §1
[8] = Intrinsic clearance in rat cryopreserved hepatocytes assessed per 10^6 cells at 1 uM up to 120 mins by LC-MS/MS analysis; type: ADME, cell-based, Hepatocyte; conditions: read-out: CLH
[9] = molecular target: Voltage-gated inwardly rectifying potassium channel KCNH2 (Homo sapiens, UniProt Q12809); experiment: Inhibition of human ERG by medium-throughput electrophysiology
[10] = Solubility of the compound in 0.1 M phosphate buffer at pH 7.4 after 24 hrs by UV and MS analysis; type: physicochemical
[11] = tested on: Mycobacterium tuberculosis; experiment: Antimycobacterial activity against Mycobacterium tuberculosis H37Rv after 5 days by standard microdilution method; type: functional; conditions: 120 h
Cytochrome P450 1A2 = molecular target: T1, Cytochrome P450 1A2 (Homo sapiens, UniProt P05177); experiment: Inhibition of CYP1A2 (unknown origin); type: ADME; summary of the method: as §1
T1 sequence (P05177 whole entry): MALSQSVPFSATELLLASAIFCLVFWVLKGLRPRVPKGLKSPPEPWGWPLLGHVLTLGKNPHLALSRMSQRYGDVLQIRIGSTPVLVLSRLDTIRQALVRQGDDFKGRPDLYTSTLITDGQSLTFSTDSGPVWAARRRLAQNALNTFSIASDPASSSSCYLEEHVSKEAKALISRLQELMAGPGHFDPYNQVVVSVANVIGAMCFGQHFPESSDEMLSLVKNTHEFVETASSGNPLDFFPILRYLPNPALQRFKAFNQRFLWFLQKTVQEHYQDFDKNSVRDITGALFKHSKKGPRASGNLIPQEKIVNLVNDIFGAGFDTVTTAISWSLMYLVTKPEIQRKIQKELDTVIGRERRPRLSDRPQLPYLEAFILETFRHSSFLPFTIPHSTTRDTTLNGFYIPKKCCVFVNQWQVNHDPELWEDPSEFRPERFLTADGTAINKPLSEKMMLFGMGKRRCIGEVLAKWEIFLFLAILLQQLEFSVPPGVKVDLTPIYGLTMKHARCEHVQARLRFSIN

[12] = Intrinsic clearance in human liver microsomes at 1 uM up to 30 mins by LC-MS/MS analysis; type: ADME; conditions: read-out: CLH
Klebsiella pneumoniae = experiment: Antimicrobial activity against Klebsiella pneumoniae ARC1865 at 100 uM; type: functional, organism-based
Summary of the method: (§2)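 Nonmycobacterial panel of Candida albicans, Gram-negative and Gram-positive pathogens.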

Haemophilus influenzae [13] = experiment: Antimicrobial activity against Haemophilus influenzae ARC158 at 100 uM; type: functional, organism-based; summary of the method: as §2
Staphylococcus aureus = experiment: Antimicrobial activity against Staphylococcus aureus ARC517 at 100 uM; type: functional, organism-based; summary of the method: as §2
[14] = tested on: Mycobacterium tuberculosis; experiment: Antimycobacterial activity against Mycobacterium tuberculosis H37Rv under hypoxic condition after 6 days by resazurin assay; type: functional
Escherichia coli [15] = experiment: Antimicrobial activity against Escherichia coli ARC524 at 100 uM; type: functional, organism-based; summary of the method: as §2
Haemophilus influenzae [16] = experiment: Antimicrobial activity against Haemophilus influenzae ARC446 at 100 uM; type: functional, organism-based; summary of the method: as §2
Candida albicans = experiment: Antimicrobial activity against Candida albicans ARC527 at 100 uM; type: functional, organism-based; summary of the method: as §2
Escherichia coli [17] = experiment: Antimicrobial activity against Escherichia coli ARC523 at 100 uM; type: functional, organism-based; summary of the method: as §2
Adenosine receptor A1 = molecular target: T2, Adenosine receptor A1 (Homo sapiens, UniProt P30542); experiment: Inhibition of adenosine A1 receptor (unknown origin)
T2 sequence (P30542 whole entry): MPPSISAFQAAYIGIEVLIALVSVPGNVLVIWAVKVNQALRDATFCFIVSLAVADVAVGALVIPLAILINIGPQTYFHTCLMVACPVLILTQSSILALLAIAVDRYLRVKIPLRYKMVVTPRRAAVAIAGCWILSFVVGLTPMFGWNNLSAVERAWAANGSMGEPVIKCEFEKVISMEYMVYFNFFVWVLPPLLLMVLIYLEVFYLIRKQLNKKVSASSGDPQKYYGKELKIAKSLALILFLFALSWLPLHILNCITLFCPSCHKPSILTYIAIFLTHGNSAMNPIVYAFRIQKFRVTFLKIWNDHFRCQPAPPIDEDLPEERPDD
Summary of the method: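 Secondary pharmacology panel of binding, enzyme and functional assays covering 24 molecular targets. Activity recorded as a defined Ki/IC50/EC50.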

Pseudomonas aeruginosa [18] = experiment: Antimicrobial activity against Pseudomonas aeruginosa ARC546 at 100 uM; type: functional, organism-based; summary of the method: as §2
[19] = tested on: Mycolicibacterium smegmatis; experiment: Antimicrobial activity against Mycobacterium smegmatis mc2155 at 100 uM; type: functional, organism-based; conditions: str. MC2 155
Streptococcus pneumoniae = experiment: Antimicrobial activity against Streptococcus pneumoniae ARC548 at 100 uM; type: functional, organism-based; summary of the method: as §2
[20] = tested on: Mycobacterium tuberculosis; experiment: Antimycobacterial activity against Mycobacterium tuberculosis over expressing DprE1 after 5 days by standard microdilution method; type: functional; conditions: 120 h
[21] = Inhibition of Mycobacterium smegmatis DprE1 Y321H mutant using farnesylphosphoryl-beta-D-ribofuranose as substrate assessed as conversion of amplex red to resorufin after 30 mins; parameters: species or system Mycolicibacterium smegmatis
Summary of the method: (§3)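 Recombinant M. smegmatis DprE1 (thioredoxin-6His fusion), wild type or Y321H, 75 nM. Enzyme was preincubated 30 min in FAD assay mix: 50 mM glycylglycine pH 8.5, 200 mM potassium glutamate, 10 μM FAD, 0.002% Brij-35, 2% DMSO. Reaction was started with 300 μM farnesylphosphoryl-β-D-ribofuranose, 0.01 mg/mL HRP and 50 μM amplex red at 25 °C.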

[22] = tested on: Mycolicibacterium smegmatis; experiment: Antimicrobial activity against Mycobacterium smegmatis ATCC 607 at 100 uM; type: functional, organism-based
[23] = tested on: Mycolicibacterium smegmatis; experiment: Ratio of IC50 for Mycobacterium smegmatis DprE1 Y321H mutant to IC50 for Mycobacterium smegmatis recombinant wild type DprE1; summary of the method: as §3
Pseudomonas aeruginosa [24] = experiment: Antimicrobial activity against Pseudomonas aeruginosa ARC545 at 100 uM; type: functional, organism-based; summary of the method: as §2

Sequence of Cytochrome P450 2C19 (P33261 whole entry): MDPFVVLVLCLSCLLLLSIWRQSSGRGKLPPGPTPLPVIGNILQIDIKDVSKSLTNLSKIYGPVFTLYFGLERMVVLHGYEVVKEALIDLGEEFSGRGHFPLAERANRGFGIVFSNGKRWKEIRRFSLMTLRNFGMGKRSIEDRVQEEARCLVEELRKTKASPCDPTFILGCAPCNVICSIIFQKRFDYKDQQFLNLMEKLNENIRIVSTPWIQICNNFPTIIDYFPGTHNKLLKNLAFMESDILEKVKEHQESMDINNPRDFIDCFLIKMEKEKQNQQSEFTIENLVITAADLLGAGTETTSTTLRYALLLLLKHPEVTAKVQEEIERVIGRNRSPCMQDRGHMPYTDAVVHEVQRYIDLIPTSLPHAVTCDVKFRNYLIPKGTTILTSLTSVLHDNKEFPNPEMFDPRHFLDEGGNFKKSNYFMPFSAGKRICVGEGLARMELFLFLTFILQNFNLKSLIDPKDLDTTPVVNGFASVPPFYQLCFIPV
Sequence of Cytochrome P450 3A4 (P08684 whole entry): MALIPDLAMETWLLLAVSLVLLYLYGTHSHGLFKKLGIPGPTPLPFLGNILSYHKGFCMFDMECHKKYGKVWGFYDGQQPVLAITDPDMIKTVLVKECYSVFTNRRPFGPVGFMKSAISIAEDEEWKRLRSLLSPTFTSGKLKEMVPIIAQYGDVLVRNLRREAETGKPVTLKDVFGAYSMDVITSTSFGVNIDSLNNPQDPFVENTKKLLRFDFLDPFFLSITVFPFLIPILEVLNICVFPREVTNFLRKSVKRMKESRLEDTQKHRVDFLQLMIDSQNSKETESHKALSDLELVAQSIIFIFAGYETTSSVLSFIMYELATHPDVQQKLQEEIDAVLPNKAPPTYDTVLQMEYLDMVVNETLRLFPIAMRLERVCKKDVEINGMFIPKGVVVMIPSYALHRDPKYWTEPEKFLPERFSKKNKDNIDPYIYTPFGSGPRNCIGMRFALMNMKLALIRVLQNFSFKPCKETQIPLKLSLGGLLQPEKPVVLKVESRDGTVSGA
Sequence of Voltage-gated inwardly rectifying potassium channel KCNH2 (Q12809 whole entry): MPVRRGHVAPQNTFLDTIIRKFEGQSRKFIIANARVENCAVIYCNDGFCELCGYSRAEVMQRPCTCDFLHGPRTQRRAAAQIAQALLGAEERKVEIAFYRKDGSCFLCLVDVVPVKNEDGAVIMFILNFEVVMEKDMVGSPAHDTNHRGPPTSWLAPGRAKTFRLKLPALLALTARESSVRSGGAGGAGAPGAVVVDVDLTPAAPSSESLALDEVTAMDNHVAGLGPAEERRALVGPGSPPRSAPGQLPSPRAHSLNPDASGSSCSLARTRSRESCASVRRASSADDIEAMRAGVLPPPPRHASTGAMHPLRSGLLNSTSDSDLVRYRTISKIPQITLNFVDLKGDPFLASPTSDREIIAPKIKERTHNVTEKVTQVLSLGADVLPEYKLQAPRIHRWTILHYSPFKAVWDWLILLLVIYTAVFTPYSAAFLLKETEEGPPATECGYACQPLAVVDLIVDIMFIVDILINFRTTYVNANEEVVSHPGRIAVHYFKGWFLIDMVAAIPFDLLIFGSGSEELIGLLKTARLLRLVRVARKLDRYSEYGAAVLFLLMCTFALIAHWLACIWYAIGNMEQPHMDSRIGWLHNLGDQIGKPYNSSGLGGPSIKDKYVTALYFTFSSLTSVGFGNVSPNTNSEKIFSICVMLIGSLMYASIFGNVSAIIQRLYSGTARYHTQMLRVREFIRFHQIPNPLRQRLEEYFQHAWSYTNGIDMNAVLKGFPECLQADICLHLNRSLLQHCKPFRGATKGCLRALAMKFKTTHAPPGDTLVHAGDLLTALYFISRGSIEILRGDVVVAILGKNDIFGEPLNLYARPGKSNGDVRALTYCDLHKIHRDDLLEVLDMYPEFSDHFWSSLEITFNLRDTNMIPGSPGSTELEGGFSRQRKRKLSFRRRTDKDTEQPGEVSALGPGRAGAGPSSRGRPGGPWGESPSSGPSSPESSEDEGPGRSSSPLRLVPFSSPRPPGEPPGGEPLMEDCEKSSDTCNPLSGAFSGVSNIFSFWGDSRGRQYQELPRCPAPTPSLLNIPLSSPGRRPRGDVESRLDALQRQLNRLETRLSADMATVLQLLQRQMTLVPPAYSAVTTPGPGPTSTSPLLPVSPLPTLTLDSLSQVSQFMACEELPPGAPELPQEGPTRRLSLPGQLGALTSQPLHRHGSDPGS
Sequence of Cytochrome P450 2D6 (P10635 whole entry): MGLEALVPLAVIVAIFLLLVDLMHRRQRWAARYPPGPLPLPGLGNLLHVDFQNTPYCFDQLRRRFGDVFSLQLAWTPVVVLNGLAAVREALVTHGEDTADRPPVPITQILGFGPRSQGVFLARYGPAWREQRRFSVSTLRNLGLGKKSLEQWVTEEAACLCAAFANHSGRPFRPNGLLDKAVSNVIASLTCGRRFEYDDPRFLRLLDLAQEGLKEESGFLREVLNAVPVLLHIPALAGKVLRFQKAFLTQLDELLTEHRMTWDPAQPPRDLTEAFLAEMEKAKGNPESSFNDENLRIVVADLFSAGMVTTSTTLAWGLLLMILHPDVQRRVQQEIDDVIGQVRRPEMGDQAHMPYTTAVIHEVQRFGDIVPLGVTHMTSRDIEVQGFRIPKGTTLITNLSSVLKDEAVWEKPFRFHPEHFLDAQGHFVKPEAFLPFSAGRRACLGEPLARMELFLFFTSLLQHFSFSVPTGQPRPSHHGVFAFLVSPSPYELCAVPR
Sequence of Cytochrome P450 2C9 (P11712 whole entry, canonical isoform): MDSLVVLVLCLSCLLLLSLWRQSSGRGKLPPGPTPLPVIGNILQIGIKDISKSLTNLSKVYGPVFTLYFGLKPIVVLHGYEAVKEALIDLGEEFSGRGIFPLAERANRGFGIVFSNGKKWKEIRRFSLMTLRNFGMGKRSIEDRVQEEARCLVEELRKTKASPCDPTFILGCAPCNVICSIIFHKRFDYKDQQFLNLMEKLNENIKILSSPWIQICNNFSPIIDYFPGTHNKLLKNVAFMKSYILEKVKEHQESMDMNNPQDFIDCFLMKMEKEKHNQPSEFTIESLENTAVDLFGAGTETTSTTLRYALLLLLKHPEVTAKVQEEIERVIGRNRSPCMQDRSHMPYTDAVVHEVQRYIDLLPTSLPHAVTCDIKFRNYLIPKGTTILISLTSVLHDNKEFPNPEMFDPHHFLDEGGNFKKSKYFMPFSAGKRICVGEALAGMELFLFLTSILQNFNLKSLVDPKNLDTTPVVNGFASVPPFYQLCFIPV

Compound	solubility [1] [µM]	logD [2]	INH (Cytochrome P450 2C9) [µM]	INH (Cytochrome P450 2D6) [µM]	IC50 [3] [µM]	MCC at 72 h [4] [µM]	INH (Cytochrome P450 2C19) [µM]	Papp A→B [5] [×10⁻⁶ cm/s]	Papp B→A [6] [×10⁻⁶ cm/s]	fraction unbound at 18 h, 20 µM [7]	INH (Cytochrome P450 3A4) [µM]	hepatocyte CLint at 1 µM [8] [µL/min/1e6 cells]	IC50 [9] [µM]	solubility at 24 h [10] [µM]	MIC [11] [µM]	INH (Cytochrome P450 1A2) [µM]	microsomal CLint at 1 µM [12] [µL/min/mg]	IC50 (Adenosine receptor A1) [µM]	further results
Cc1onc(C(=O)N2[C@@H]3CC[C@H]2C[C@@H](Nc2cc(=O)n(C)c4nccnc24)C3)c1C	307 (≈ 125 µg/mL)	1.8	> 30	> 30	0.183	> 50	> 30	33	21	0.05	> 30	20	> 33	132 (≈ 53.9 µg/mL)	6.2 (≈ 2.53 µg/mL)	> 30	100		
Cn1ncc(C(=O)N2[C@@H]3CC[C@H]2C[C@@H](Nc2cc(=O)n(C)c4ncccc24)C3)c1Cl	100 (≈ 42.7 µg/mL)	1.8	> 30	> 30	0.026	> 50	> 30	1	36	0.01	> 30	3	> 33	20 (≈ 8.54 µg/mL)	0.25 (≈ 0.107 µg/mL)	> 30	37		
Cc1onc(C(=O)N2CCC(Nc3cc(=O)n(C)c4cc(F)c(F)cc34)CC2)c1C	91 (≈ 37.9 µg/mL)	2.3	> 30	> 30	0.038	> 16	> 30	22	21	0.05	> 30	17		28 (≈ 11.7 µg/mL)	0.78 (≈ 0.325 µg/mL)	> 30	49	8	Activity (Klebsiella pneumoniae): inactive; Activity (Haemophilus influenzae [13]): inactive; Activity (Staphylococcus aureus): inactive; Activity [14]: inactive; Activity (Escherichia coli [15]): inactive; Activity (Haemophilus influenzae [16]): inactive; Activity (Candida albicans): inactive; Activity (Escherichia coli [17]): inactive; Activity (Pseudomonas aeruginosa [18]): inactive; Activity [19]: inactive; Activity (Streptococcus pneumoniae): inactive; MIC [20]: 100 µM (≈ 41.6 µg/mL); IC50 [21]: 7.02 µM; Activity [22]: inactive; fold change (FC) [23]: 165; Activity (Pseudomonas aeruginosa [24]): inactive
Cc1onc(C(=O)N2[C@@H]3CC[C@H]2C[C@@H](Nc2cc(=O)n(C)c4cc(F)c(F)cc24)C3)c1C		2.8	> 30	> 30	0.017	> 50	> 30	23	13	0.03	> 30	56	16	6 (≈ 2.65 µg/mL)	0.12 (≈ 0.0531 µg/mL)	> 30	107	8	
Cn1ncc(C(=O)N2[C@@H]3CC[C@H]2C[C@@H](Nc2n[nH]c4ccc(F)cc24)C3)c1Cl		1.9	> 30	> 30	0.12	> 50	> 30	20	31	0.08	> 30	9	> 33	> 1000	6.25 (≈ 2.52 µg/mL)	> 30	4	8	
